Laboratory results as given in paper PMC7416570 (ACS chemical biology, 2020).
“Also recorded” adds a separate entry of the source. Where no end group is shown, it is not given here.

Legend:
[1] = molecular target: T1, hPD-L1 (Homo sapiens, UniProt Q9NZQ7); assay: Radiolabeled binding assay on immobilized hPD-L1; conditions: for effect of mutation on hPD-L1 binding (alanine scanning): [35S]-labeled SPAM variants, binding normalized to [35S]-SPAM, n=3
[2] = Serum stability of [35S]-SPAM read out by binding to hPD-L1; format: in vitro ADME; conditions: [35S]-labeled SPAM, 25% human serum, 37 °C, up to eight hours
[3] = molecular target: T2, hPD-L2* (Homo sapiens, UniProt Q9BQ51); assay: Radiolabeled binding assay on immobilized hPD-L2*; conditions: radioactive binding assay
T2 sequence (Q9BQ51 20-220): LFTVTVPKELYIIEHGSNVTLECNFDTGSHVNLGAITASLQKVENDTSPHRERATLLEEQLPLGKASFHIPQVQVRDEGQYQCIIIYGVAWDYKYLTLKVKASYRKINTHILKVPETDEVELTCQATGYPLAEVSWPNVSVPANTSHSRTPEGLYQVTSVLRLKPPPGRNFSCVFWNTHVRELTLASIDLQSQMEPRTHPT
Procedure, shortened: (§1)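 Peptide mRNA was translated in rabbit reticulocyte lysate with [35S]-methionine (2 μCi per 10 pmol template, 30 °C, 1 h). The resulting fusions were purified on oligo-dT agarose and tested for pull-down by the immobilized target protein, read as bead-retained radioactivity.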

[4] = molecular target: T1, hPD-L1; assay: Radiolabeled binding assay on immobilized hPD-L1*; conditions: radioactive binding assay
Procedure, shortened: as §1

[5] = molecular target: hPD-L1/mPD-1 interaction (Homo sapiens, UniProt Q9NZQ7); assay: ELISA/IP assay of the hPD-L1/mPD-1 interaction; format: biochemical; conditions: 10 μM SPAM, hPD-L1 and mPD-1 100 nM
[6] = molecular target: hPD-L1 expressed on CHO-hPD-L1 cells (Homo sapiens, UniProt Q9NZQ7); assay: Antibody competition by flow cytometry, CHO-hPD-L1; format: cell-based; conditions: pre-treatment 0–20 μM
[7] = molecular target: mPD-L1 (Mus musculus, UniProt Q9EP73); assay: Radiolabeled binding assay on immobilized mPD-L1; conditions: radioactive binding assay
Procedure, shortened: as §1

[8] = molecular target: T1, hPD-L1; conditions: read-out: previously reported KD values PD-1/hPD-L1; cited from earlier work

Sequence of mPD-L1 (Q9EP73 19-239 limits assumed): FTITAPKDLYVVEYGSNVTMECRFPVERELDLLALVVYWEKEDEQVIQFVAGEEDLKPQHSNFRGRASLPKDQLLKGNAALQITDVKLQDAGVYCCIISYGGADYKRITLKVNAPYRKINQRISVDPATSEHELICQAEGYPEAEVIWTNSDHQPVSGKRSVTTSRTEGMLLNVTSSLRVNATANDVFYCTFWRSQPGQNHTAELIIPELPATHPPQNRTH

Molecule: L15A: SPAM variant with alanine substituted at position 15 (MPIFLDHILNKFWIAHYAGSGSSG; also: [35S]-labeled methionine, peptide-RNA fusion)
- effect of mutation on hPD-L1 binding (alanine scanning) [1]: completely abolished

Molecule: L9A: SPAM variant with alanine substituted at position 9 (MPIFLDHIANKFWILHYAGSGSSG; also: [35S]-labeled methionine, peptide-RNA fusion)
- effect of mutation on hPD-L1 binding (alanine scanning) [1]: little or no significant influence

Molecule: H7A: SPAM variant with alanine substituted at position 7 (MPIFLDAILNKFWILHYAGSGSSG; also: [35S]-labeled methionine, peptide-RNA fusion)
- effect of mutation on hPD-L1 binding (alanine scanning) [1]: completely abolished

Molecule: I8A: SPAM variant with alanine substituted at position 8 (MPIFLDHALNKFWILHYAGSGSSG; also: [35S]-labeled methionine, peptide-RNA fusion)
- effect of mutation on hPD-L1 binding (alanine scanning) [1]: little or no significant influence

Molecule: MRIFAVFIFMTYWHLLNA [hPD-L1 signal peptide, reference compound]
- binding of hPD-L1 signal peptide-mRNA fusion to hPD-L1 beads ([1]; streptavidin agarose beads loaded with 1.1 μM hPD-L1 (1,100 pmol)): some binding

Molecule: F4A: SPAM variant with alanine substituted at position 4 (MPIALDHILNKFWILHYAGSGSSG; also: [35S]-labeled methionine, peptide-RNA fusion)
- effect of mutation on hPD-L1 binding (alanine scanning) [1]: little or no significant influence

Molecule: I14A: SPAM variant with alanine substituted at position 14 (MPIFLDHILNKFWALHYAGSGSSG; also: [35S]-labeled methionine, peptide-RNA fusion)
- effect of mutation on hPD-L1 binding (alanine scanning) [1]: completely abolished

Molecule: D6A: SPAM variant with alanine substituted at position 6 (MPIFLAHILNKFWILHYAGSGSSG; also: [35S]-labeled methionine, peptide-RNA fusion)
- effect of mutation on hPD-L1 binding (alanine scanning) [1]: completely abolished

Molecule: A18: SPAM variant with glycine substituted for alanine at position 18 (MPIFLDHILNKFWILHYGGSGSSG; also: [35S]-labeled methionine, peptide-RNA fusion)
- effect of mutation on hPD-L1 binding (alanine scanning) [1]: completely abolished

Molecule: W13A: SPAM variant with alanine substituted at position 13 (MPIFLDHILNKFAILHYAGSGSSG; also: [35S]-labeled methionine, peptide-RNA fusion)
- effect of mutation on hPD-L1 binding (alanine scanning) [1]: completely abolished

Molecule: C#CC[C@H](NC(=O)CNC(=O)[C@H](CO)NC(=O)[C@H](C)NC(=O)[C@H](Cc1ccc(O)cc1)NC(=O)[C@H](Cc1c[nH]cn1)NC(=O)[C@H](CC(C)C)NC(=O)[C@@H](NC(=O)[C@H](Cc1c[nH]c2ccccc12)NC(=O)[C@H](Cc1ccccc1)NC(=O)[C@H](CCCCN)NC(=O)[C@H](CC(N)=O)NC(=O)[C@H](CC(C)C)NC(=O)[C@@H](NC(=O)[C@H](Cc1c[nH]cn1)NC(=O)[C@H](CC(=O)O)NC(=O)[C@H](CC(C)C)NC(=O)[C@H](Cc1ccccc1)NC(=O)[C@@H](NC(=O)[C@@H]1CCCN1C(=O)[C@@H](N)CCSC)[C@@H](C)CC)[C@@H](C)CC)[C@@H](C)CC)C(N)=O (stereo in doubt) [SPAM]
- loss of binding to hPD-L1 after incubation in human serum [2]: ~ 25%
- [35S]-labeled SPAM binding to hPD-L2* [3]: no significant binding; also recorded: essentially no binding
- [35S]-labeled SPAM binding to immobilized hPD-L1 ([1]; 75 pmol hPD-L1 on streptavidin agarose, 4 °C, 1 h): efficiently pulled-down
- [35S]-labeled SPAM binding to hPD-L1* [4]: captured
- disruption of PD-1 binding to hPD-L1 at 10 μM [5]: almost completely disrupted
- blocking of Fluorescein-16373 binding to CHO-hPD-L1 ([6]; 50 nM FAM-16373, flow cytometry): blocking
- blocking of Fluorescein-16377 binding to CHO-hPD-L1 ([6]; 50 nM FAM-16377, flow cytometry): blocking
- [35S]-labeled SPAM binding to mPD-L1 [7]: no significant binding; also recorded: not pulled-down; also recorded: essentially no binding

Molecule: H16A: SPAM variant with alanine substituted at position 16 (MPIFLDHILNKFWILAYAGSGSSG; also: [35S]-labeled methionine, peptide-RNA fusion)
- effect of mutation on hPD-L1 binding (alanine scanning) [1]: completely abolished

Molecule: I3A: SPAM variant with alanine substituted at position 3 (MPAFLDHILNKFWILHYAGSGSSG; also: [35S]-labeled methionine, peptide-RNA fusion)
- effect of mutation on hPD-L1 binding (alanine scanning) [1]: little or no significant influence

Molecule: P2A: SPAM variant with alanine substituted at position 2 (MAIFLDHILNKFWILHYAGSGSSG; also: [35S]-labeled methionine, peptide-RNA fusion)
- effect of mutation on hPD-L1 binding (alanine scanning) [1]: decreased levels of hPD-L1 binding

Molecule: F12A: SPAM variant with alanine substituted at position 12 (MPIFLDHILNKAWILHYAGSGSSG; also: [35S]-labeled methionine, peptide-RNA fusion)
- effect of mutation on hPD-L1 binding (alanine scanning) [1]: completely abolished

Molecule: N10A: SPAM variant with alanine substituted at position 10 (MPIFLDHILAKFWILHYAGSGSSG; also: [35S]-labeled methionine, peptide-RNA fusion)
- effect of mutation on hPD-L1 binding (alanine scanning) [1]: completely abolished

Molecule: K11A: SPAM variant with alanine substituted at position 11 (MPIFLDHILNAFWILHYAGSGSSG; also: [35S]-labeled methionine, peptide-RNA fusion)
- effect of mutation on hPD-L1 binding (alanine scanning) [1]: completely abolished

Molecule: L5A: SPAM variant with alanine substituted at position 5 (MPIFADHILNKFWILHYAGSGSSG; also: [35S]-labeled methionine, peptide-RNA fusion)
- effect of mutation on hPD-L1 binding (alanine scanning) [1]: little or no significant influence

B1: mPD-1: extracellular domain of murine PD-1 (L25 to S157, C83S) with HA tag and His tag (protein)
chain: MALEVPNGPWRSLTFYPAWLTVSEGANATFTCSLSNWSEDLMLNWNRLSPSNQTEKQAAFSNGLSQPVQDARFQIIQLPNRHDFHMNILDTRRNDSGIYLCGAISLHPKAKIEESPGAELVVTERILETSTRYPS
modifications: left off: HA tag (…), C-terminal, kept | His tag, C-terminal, state not stated
- Kd [8]: 4 to 8 µM
